Measured values: ChEMBL document CHEMBL1122658, “Amnesia-reversal activity of a series of N-[(disubstituted-amino)alkyl] -2-oxo-1-pyrrolidineacetamides, including pramiracetam” (1984)
Where “and” joins values, the source holds several entries; their conditions need not be identical. Equal entries are not always repeated.

Key:
Mus musculus [1] = assay: Ability to reverse electroconvulsive shock (ECS) induced amnesia in mice, after administering intraperitoneally, at a dose of 80 mg/kg; assay type: functional; conditions: route intraperitoneal
How it was run: (§1)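 Male CF-1 mice (20-25 g), five groups of 20, trained in one trial on step-through inhibitory avoidance (darkened chamber). ECS given 2 h after training. Test drug or vehicle placebo injected ip 2 h after ECS, 1 h before retention test. Entry into box within 60 s scored as amnesia. % reversal = (drug − base-line ECS+placebo)/(ceiling no-ECS+placebo − base-line) ×100.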

Mus musculus [2] = assay: Compound was evaluated for the ability to reverse electroconvulsive shock (ECS) induced amnesia in mice, after administering intraperitoneally, at a dose of 10 mg/kg; assay type: functional; conditions: route intraperitoneal; how it was run: as §1
Mus musculus [3] = assay: Ability to reverse electroconvulsive shock (ECS) induced amnesia in mice, after administering intraperitoneally, at a dose of 160 mg/kg; assay type: functional; conditions: route intraperitoneal; how it was run: as §1
Mus musculus [4] = assay: Ability to reverse electroconvulsive shock induced amnesia in mice, after administering intraperitoneally at a dose of 20 mg/kg; assay type: functional; conditions: route intraperitoneal; how it was run: as §1
Mus musculus [5] = assay: Compound was evaluated for the ability to reverse electroconvulsive shock (ECS) induced amnesia in mice, after administering intraperitoneally, at a dose of 40 mg/kg; assay type: functional; conditions: route intraperitoneal; how it was run: as §1
Mus musculus [6] = assay: Ability to reverse electroconvulsive shock (ECS) induced amnesia in mice, after administering intraperitoneally, at a dose of 80.0 mg/kg; assay type: functional; conditions: route intraperitoneal; how it was run: as §1
Mus musculus [7] = assay: Ability to reverse electroconvulsive shock (ECS) induced amnesia in mice, after administering intraperitoneally, at a dose of 0.63 mg/kg; assay type: functional; conditions: route intraperitoneal; how it was run: as §1
Mus musculus [8] = assay: Ability to reverse electroconvulsive shock induced amnesia in mice, after administering intraperitoneally at a dose of 1.25 mg/kg; assay type: functional; conditions: route intraperitoneal; how it was run: as §1
Mus musculus [9] = assay: Compound was evaluated for the ability to reverse electroconvulsive shock (ECS) induced amnesia in mice, after administering intraperitoneally, at a dose of […] mg/kg; assay type: functional; how it was run: as §1
Mus musculus [10] = assay: Ability to reverse electroconvulsive shock induced amnesia in mice, after administering intraperitoneally at a dose of 20.0 mg/kg; assay type: functional; conditions: route intraperitoneal; how it was run: as §1
Mus musculus [11] = assay: Ability to reverse electroconvulsive shock induced amnesia in mice, after administering intraperitoneally at a dose of 5 mg/kg; assay type: functional; conditions: route intraperitoneal; how it was run: as §1
Mus musculus [12] = assay: Compound was evaluated for the ability to reverse electroconvulsive shock (ECS) induced amnesia in mice, after administering intraperitoneally, at a dose of 40.0 mg/kg; assay type: functional; conditions: route intraperitoneal; how it was run: as §1
Mus musculus [13] = assay: Ability to reverse electroconvulsive shock (ECS) induced amnesia in mice, after administering intraperitoneally, at a dose of 5 mg/kg; assay type: functional; conditions: route intraperitoneal; how it was run: as §1
Mus musculus [14] = assay: Compound was evaluated for the ability to reverse electroconvulsive shock (ECS) induced amnesia in mice, after administering intraperitoneally, at a dose of 5 mg/kg; assay type: functional; conditions: route intraperitoneal; how it was run: as §1
Mus musculus [15] = assay: Ability to reverse electroconvulsive shock induced amnesia in mice, after administering intraperitoneally at a dose of 2.5 mg/kg; assay type: functional; conditions: route intraperitoneal; how it was run: as §1
Mus musculus [16] = assay: Compound was evaluated for the ability to reverse electroconvulsive shock (ECS) induced amnesia in mice, after administering intraperitoneally, at a dose of 320 mg/kg; assay type: functional; conditions: route intraperitoneal; how it was run: as §1
Mus musculus [17] = assay: Compound was evaluated for the ability to reverse electroconvulsive shock (ECS) induced amnesia in mice, after administering intraperitoneally, at a dose of 320.0 mg/kg; 18 of 20 mice died at this dose before completion of the test; assay type: functional, organism-based; parameters: dose 320 mg/kg; how it was run: as §1
Mus musculus [18] = assay: Compound was evaluated for the ability to reverse electroconvulsive shock (ECS) induced amnesia in mice, after administering intraperitoneally, at a dose of 80.0 mg/kg; 18 of 20 mice died at this dose; assay type: functional; conditions: route intraperitoneal; how it was run: as §1

CCC1(C)CC(=O)NC1=O (stereo not drawn) [ETHOSUXIMIDE]
Amnesia reversal (Mus musculus [1]): 10%
Amnesia reversal (Mus musculus [2]): 15%
Amnesia reversal (Mus musculus [3]): 10%
Amnesia reversal (Mus musculus [4]): 12%
Amnesia reversal (Mus musculus [5]): 10%

CC1CCCCN1CCCNC(=O)CN1CCCC1=O (stereo not drawn)
Amnesia reversal (Mus musculus [6]): 17%
Amnesia reversal (Mus musculus [7]): 0%
Amnesia reversal (Mus musculus [8]): 0%
Amnesia reversal (Mus musculus [9]): 10%
Amnesia reversal (Mus musculus [10]): 33%
Amnesia reversal (Mus musculus [11]): 33%

CN(C)CCCN1c2ccccc2CCc2ccccc21 [IMIPRAMINE]
Amnesia reversal (Mus musculus [2]): 10%
Amnesia reversal (Mus musculus [4]): 5%
Amnesia reversal (Mus musculus [12]): 15%
Amnesia reversal (Mus musculus [11]): 10%

NC(=O)CN1CCCC1=O [PIRACETAM]
Amnesia reversal (Mus musculus [1]; 80 mg/kg): 15% and 10%
Amnesia reversal (Mus musculus [4]): 20%
Amnesia reversal (Mus musculus [13]): 10%
Amnesia reversal (Mus musculus [14]): 15%

NC1=NC(=O)C(c2ccccc2)O1 (stereo not drawn) [PEMOLINE]
Amnesia reversal (Mus musculus [2]): 56%
Amnesia reversal (Mus musculus [15]): 20%
Amnesia reversal (Mus musculus [4]): 44%
Amnesia reversal (Mus musculus [12]): 56%
Amnesia reversal (Mus musculus [13]): 20%

O=C(CN1CCCC1=O)NCCCN1CCOCC1
Amnesia reversal (Mus musculus [6]): 58%
Amnesia reversal (Mus musculus [3]): 54%
Amnesia reversal (Mus musculus [10]): 17%
Amnesia reversal (Mus musculus [16]): 15%
Amnesia reversal (Mus musculus [11]): 0%

CC1CCCC(C)N1CCCCNC(=O)CN1CCCC1=O (stereo not drawn)
Amnesia reversal (Mus musculus [1]): 100%
Amnesia reversal (Mus musculus [3]): 60%
Amnesia reversal (Mus musculus [4]): 60%
Amnesia reversal (Mus musculus [17]): 18 of 20 mice died at this dose before completion of the test
Amnesia reversal (Mus musculus [11]): 50%

CCC1CCC(=O)N1CC(=O)NCCCN1C(C)CCCC1C (stereo not drawn)
Amnesia reversal (Mus musculus [18]): 42%
Amnesia reversal (Mus musculus [8]): 20%
Amnesia reversal (Mus musculus [15]): 50%
Amnesia reversal (Mus musculus [10]): 42%
Amnesia reversal (Mus musculus [13]): 50%

CC(C)(CNC(=O)CN1CCCC1=O)N1CCCCC1
Amnesia reversal (Mus musculus [6]): 55%
Amnesia reversal (Mus musculus [3]): 45%
Amnesia reversal (Mus musculus [10]): 27%
Amnesia reversal (Mus musculus [16]): 27%
Amnesia reversal (Mus musculus [5]): 73%
Amnesia reversal (Mus musculus [11]): 18%

CC1CCCC(C)N1CCCNC(=O)CN1CCC(c2ccccc2)C1=O (stereo not drawn)
Amnesia reversal (Mus musculus [1]): 0%
Amnesia reversal (Mus musculus [4]): 67%
Amnesia reversal (Mus musculus [14]): 50%

C1CCc2nnnn2CC1 [PENTYLENETETRAZOL]
Amnesia reversal (Mus musculus [2]): 10%
Amnesia reversal (Mus musculus [15]): 15%
Amnesia reversal (Mus musculus [4]): 15%
Amnesia reversal (Mus musculus [5]): 15%
Amnesia reversal (Mus musculus [11]): 20%
